Most compounds without a hit are left out; they make up all but 1.9% or so of the library.
TDP2 inh – blocks human TDP2 phosphodiesterase activity; O95551; recombinant TDP2, T5PNP hydrolysis, p-nitrophenol absorbance 415 nm; 370,000 compounds, 0.34% hits; inhibition, % at 12.8 µM;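 active = inhibition above the mean of all tested compounds plus 3 SD, set per campaign, cut at about 25% in these data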;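 also: 0% = DMSO with enzyme and 100% = buffer with substrate but no TDP2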
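Assay system: Recombinant human TDP2 | Quantity: 120 nM TDP2 per well | Incubation: 2 h at 37 °C | Signal: Epi absorbance | Evaluation: Percent inhibition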
Rin1-Abl PPI inh – blocks binding of human Rin1 to Abl; inhibition, % at 7.35 µM; TR-FRET Rin1/Abl binding, biochemical; 360,000 compounds, 0.4% hits; in the data active = inhibition above about 5%, passing the limit was not always enough
MBD2 inh – inhibitors of human MBD2 binding to methylated oligonucleotide; inhibition, % at 4.4 µM; 370,000 compounds, 0.31% hits; AID 686964; TR-FRET; Q9UBB5; in the data active = inhibition above about 13%
UHRF1 binding – human UHRF1 methylated DNA binding inhibitors; inhibition, % at 4.4 µM; 370,000 compounds, 0.75% hits; AID 687016; UHRF1 binding to methylated oligo, TR-FRET; in the data active = inhibition above about 21%;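 also: UHRF1 SRA domain binding a hemimethylated CpG hairpin DNA probe; 0% = median of test compound wells and 100% = reference inhibitor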
Target sequence (Q96T88 whole entry, looked up, the tested form may be a part): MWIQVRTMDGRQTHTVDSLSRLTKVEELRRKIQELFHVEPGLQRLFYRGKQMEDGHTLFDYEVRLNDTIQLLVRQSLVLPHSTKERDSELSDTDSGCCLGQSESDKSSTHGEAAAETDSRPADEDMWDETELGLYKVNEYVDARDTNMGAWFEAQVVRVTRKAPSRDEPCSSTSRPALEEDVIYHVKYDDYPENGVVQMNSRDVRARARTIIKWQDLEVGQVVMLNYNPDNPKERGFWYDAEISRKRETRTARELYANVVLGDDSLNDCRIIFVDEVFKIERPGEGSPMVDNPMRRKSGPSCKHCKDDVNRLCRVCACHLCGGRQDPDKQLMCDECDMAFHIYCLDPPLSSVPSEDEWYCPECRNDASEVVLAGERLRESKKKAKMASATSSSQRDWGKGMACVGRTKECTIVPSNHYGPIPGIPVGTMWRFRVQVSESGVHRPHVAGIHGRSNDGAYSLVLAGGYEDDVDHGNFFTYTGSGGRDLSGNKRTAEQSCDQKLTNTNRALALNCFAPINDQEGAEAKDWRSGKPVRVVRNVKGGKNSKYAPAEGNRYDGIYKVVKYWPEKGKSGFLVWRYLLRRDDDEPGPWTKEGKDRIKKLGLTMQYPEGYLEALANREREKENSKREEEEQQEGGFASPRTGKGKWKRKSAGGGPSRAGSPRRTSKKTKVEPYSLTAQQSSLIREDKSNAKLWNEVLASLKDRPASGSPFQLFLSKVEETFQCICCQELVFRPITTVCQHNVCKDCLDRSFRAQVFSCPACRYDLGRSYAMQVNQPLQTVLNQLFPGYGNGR
LEDGF integ inh – blocks HIV-1 LEDGF/p75-dependent DNA integration; TR-FRET IN-LEDGF/p75 DNA integration, Eu/Cy5; inhibition, % at 3.7 µM; 370,000 compounds, 0.64% hits; AID 743269;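 active = inhibition above the screen-wide mean plus 3 SD, cut at about 13% in these data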;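 also: signal is the Cy5 over europium emission ratio at 671 and 618 nm; 0% = plate median of compound wells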
IN multimer up – counter-screen for LEDGF/p75 integration inhibitors: HIV-1 integrase multimerization activators | 2,000 compounds, 17% hits | activation, % at 7.7 µM | TR-FRET HIV-1 integrase multimerization, biochemical | shares compounds with LEDGF integ inh; in the data active = activation above about 8.9%
TR-FRET interf – TR-FRET optical interference, LEDGF/p75 integration counter-screen | shares compounds with LEDGF integ inh | TR-FRET optical interference counterscreen, HIV-1 IN multimerization | inhibition, % at 7.7 µM | 2,000 tested, under 10 active;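 active = inhibition above the mean over all tested compounds plus 3 SD, which no compound reached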;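 also: 0% = integrase with antibodies and DMSO and 100% = antibodies without integrase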
IN-LEDGF confirm – confirmation of HIV-1 LEDGF/p75-dependent integration inhibitors | AID 1053136 | inhibition, % at 3.7 µM | shares compounds with LEDGF integ inh | 2,000 compounds, 36% hits | TR-FRET LEDGF/p75-dependent HIV-1 integration, biochemical; in the data active = inhibition above about 14%
Numbers without * were called inactive; nt = no result shown.

SMILES | TDP2 inh | Rin1-Abl PPI inh | MBD2 inh | UHRF1 binding | LEDGF integ inh | IN multimer up | TR-FRET interf | IN-LEDGF confirm
CC(=O)Nc1ccc(Oc2cnccn2)cc1 | 7 | -2 | 1 | -2 | 29* | -3 | 17 | 3
Cc1cc(O)c(Sc2ncn[nH]2)cc1NS(=O)(=O)c1ccc(Cl)cc1 | 0 | 2 | -5 | 0 | 6 | nt | nt | nt
CCC(C)NC(=O)CCn1c(-c2ccc(F)cc2)cc(C(C)=O)c1C (configuration not stated) | 7 | -2 | 2 | 1 | -1 | nt | nt | nt
COC(=O)C1=C(O)/C(=C\c2ccc(CNC(=O)C(=O)Nc3ccc(C)c(C)c3)o2)N=C1C | -2 | -2 | 2 | 9 | 41* | 4 | -21 | 6
Clc1ccc(-c2ccc(C=Nc3ccc(N4CCOCC4)cc3)o2)cc1 | 19 | -8 | -1 | -1 | 18* | 2 | -9 | 7
C[C@H]1[C@@H](OC(=O)N2CCCC2)CC[C@@]23CCCN2C(=O)CCC[C@@H]13 | -1 | nt | 3 | 0 | 3 | nt | nt | nt
COC(=O)CCCC1=CC2=CC(=O)C(C)(OC(=O)c3cccs3)C(=O)C2=CN1Cc1ccccc1 (configuration not stated) | 16 | -1 | -7 | -3 | 1 | nt | nt | nt
COc1cc(OC)cc(C(=O)n2cnnc2N)c1 | -5 | 6 | -1 | 1 | 25* | 0 | -1 | -3
CN(C)c1ncnc2c1ncn2[C@H]1CN(Cc2ccc(F)cc2)C[C@@H](CO)O1 | 0 | 2 | 0 | -2 | 4 | nt | nt | nt
COc1ccc(C2C(C#N)=C(N)Oc3cc(N)ccc32)cc1 (configuration not stated) | 4 | -1 | 4 | -3 | 18* | -1 | 5 | -5
O=C(Nc1ccc(N2CCCCC2)cc1)c1cccnc1 | -4 | -1 | -4 | 1 | -5 | nt | nt | nt
O=C(O)c1ccc(/C=N/NC(=O)c2ccc(F)cc2)cc1 | 2 | -6 | -5 | 0 | 1 | nt | nt | nt
CC(=O)C1=C(O)C(=O)N(CCc2c[nH]c3ccccc23)C1c1ccco1 (configuration not stated) | 7 | 7 | -4 | 2 | 15* | 2 | -6 | 13
C(=C\c1ccco1)/c1ccc2ccccc2n1 | -18 | 2 | 7 | 25* | 18* | 17* | -86 | 37*
O=C(COC(=O)c1ccc(-n2cnnn2)cc1)c1ccc(Br)cc1 | -2 | 1 | 1 | 0 | 1 | nt | nt | nt
Cc1ccccc1CNC1CCC12CCC(c1ccccc1)CC2 (configuration not stated) | -8 | nt | 0 | 0 | 2 | nt | nt | nt
COc1ccc(C(=O)Nc2cc(Cl)c(Br)cc2C(=O)O)cc1 | 7 | nt | -1 | 0 | 1 | nt | nt | nt
Cc1nc(NCCCn2ccnc2)c2ccccc2n1 | 5 | -1 | -6 | 2 | 71* | -1 | 3 | 0
COC(=O)c1sc(N)c(C(=O)OC)c1COC(=O)[C@@H](NS(=O)(=O)c1cccc(Cl)c1)C(C)C | 1 | -1 | 1 | 1 | 21* | -2 | 12 | -3
COCCN1C(=O)N[C@@H](c2cccc(F)c2)C(C(=O)OC)=C1C | 7 | 1 | -2 | -3 | 29* | 1 | -7 | -5
COc1ccc(Cl)cc1NC(=O)NNC(=O)C(=O)Nc1ccc(F)cc1 | -3 | 1 | 0 | -2 | 65* | 0 | 2 | 4
Cc1c(C(=O)OCC(C)C)[nH]c2c1C(=O)CC(c1ccco1)C2 (configuration not stated) | -4 | -1 | 6 | 4 | 5 | nt | nt | nt
COC(=O)[C@]12C[C@H](CC(=O)NCc3cccc(C(F)(F)F)c3)C(=O)N(Cc3ccco3)C1=C[C@H](COCc1ccccc1)O[C@@H]2C | -7 | nt | -6 | -4 | 8 | nt | nt | nt
c1ccc(-c2csc(NC3=NCCCCC3)n2)cc1 | -6 | 2 | 5 | 3 | 2 | nt | nt | nt
CCCC1CCC2(CCCN2CCOC(=O)Nc2ccccc2OC)CC1 (configuration not stated) | -1 | nt | 1 | -1 | 4 | nt | nt | nt
SMILES | TDP2 inh | Rin1-Abl PPI inh | MBD2 inh | UHRF1 binding | LEDGF integ inh | IN multimer up | TR-FRET interf | IN-LEDGF confirm
COc1ccc(S(=O)(=O)N2CCOCC2)cc1NC(=O)CSc1n[nH]c(=O)n1C1CC1 | -1 | -1 | -1 | 1 | 71* | 1 | -3 | 2
O=[N+]([O-])c1cccc(N/N=C/c2cc([N+](=O)[O-])ccc2O)c1 | 0 | 0 | -4 | -1 | 10 | nt | nt | nt
COC(=O)C1=C(O)/C(=C\c2ccc(CNS(=O)(=O)c3ccc(Cl)cc3)o2)N=C1C | 1 | 6 | 0 | 13 | 53* | 5 | -23 | 14*
CC1CN(C(=O)c2nn(C)cc2[N+](=O)[O-])CC(C)O1 (configuration not stated) | 2 | -1 | 1 | 1 | 42* | -1 | 3 | 1
Cc1ccc(NC(=O)Cc2cccc(OC(F)F)c2)c(S(=O)(=O)N2CCOCC2)c1 | -4 | nt | -5 | 1 | 4 | nt | nt | nt
CC(C)(C)c1nnc(N/N=C/c2ccccc2O)n(N)c1=O | -6 | -4 | -1 | -3 | -4 | nt | nt | nt
O=C1[C@H](Oc2ccccc2)[C@@H](c2ccccc2)N1c1ccncc1 | 4 | -1 | 3 | -1 | -3 | nt | nt | nt
N#CC1=C(N)Oc2nc[nH]c(=O)c2C1c1cccs1 (configuration not stated) | 7 | 3 | 0 | 1 | 1 | nt | nt | nt
COc1ccc(CN2C(=O)c3cccnc3C2Nc2cc(Cl)ccc2OC)cc1 (configuration not stated) | 18 | 6 | -8 | 0 | 15* | -1 | 7 | 23*
COC(=O)c1ccccc1NCc1cc(=O)oc2cc(O)c(O)cc12 | 1 | 3 | 4 | 3 | 21* | 2 | -6 | 34*
C[C@H]1COc2cc(Br)ccc2S(=O)(=O)N1Cc1cn(CC2CCCCC2)nn1 | 4 | nt | -1 | -3 | 5 | nt | nt | nt
Cc1cc(NS(=O)(=O)c2ccc(NC(=O)CSc3nc4ncc(Cl)cc4[nH]3)cc2)nc(C)n1 | 14 | 2 | 3 | 1 | -5 | nt | nt | nt
N=C1/C(=C\c2coc3ccccc3c2=O)C(=O)N=C2SC(c3ccncc3)=NN12 | 10 | -2 | -4 | -6 | 25* | 0 | -1 | 62*
O=C(/C=C/c1ccccc1)Nc1scc(-c2ccccc2)c1C(=O)O | 6 | 0 | 3 | -4 | 16* | 1 | -6 | 12

Source: PubChem (The Scripps Research Institute Molecular Screening Center)
